The values that follow come from ChEMBL document CHEMBL1177873, “Synthesis and evaluation of some new benzothiazole derivatives as potential antimicrobial agents” (Eur J Med Chem, 2010).

In brackets after ≈: the same amount, converted by molar mass. Activity calls are given as the source filed them. The rule behind the calls is not given here.

Test [1] has as its system Streptomyces griseus. Kind of test: Antibacterial activity against Streptomyces griseus MTCC 1540 at 200 ug/ml after 24 hrs by cup-plate method. The format is functional, organism-based. In short, it runs like this:
(§1)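 Cup-plate diffusion in nutrient agar, incubated 24 h at 37 °C. Compounds dissolved in DMF and tested at the single concentration given in the line. DMF served as the solvent control and ciprofloxacin as the reference standard. Read-out is the zone of inhibition diameter in mm.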

The subject of test [2] is Streptomyces griseus. Kind of test: Antibacterial activity against Streptomyces griseus MTCC 1540 at 10 ug/ml after 24 hrs by cup-plate method. Type of test: functional, organism-based. In short, it runs like this:
as §1

The test system of test [3] is Bacillus subtilis. Put plainly: Antibacterial activity against Bacillus subtilis MTCC 441 after 24 hrs. Type of test: functional. The conditions noted are these: MTCC 441, 24 h. In short, it runs like this: (§2)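 MIC was taken as the lowest concentration giving 100% growth inhibition relative to a drug-free control, after 24 h at 37 °C in nutrient agar. Compounds were dissolved in DMF, and ciprofloxacin was the reference.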

Test [4] concerns Escherichia coli. Put plainly: Antibacterial activity against Escherichia coli MTCC 443 at 10 ug/ml after 24 hrs by cup-plate method relative to ciprofloxacin. The format is functional, organism-based.
The test system of test [5] is Bacillus subtilis. Put plainly: Antibacterial activity against Bacillus subtilis MTCC 441 at 500 ug/ml after 24 hrs by cup-plate method. Type of test: functional, organism-based. In short, it runs like this: as §1
The subject of test [6] is Streptomyces griseus. Put plainly: Antibacterial activity against Streptomyces griseus MTCC 1540 at 500 ug/ml after 24 hrs by cup-plate method. Type of test: functional, organism-based. In short, it runs like this: as §1
The test system of test [7] is Streptomyces griseus. Kind of test: Antibacterial activity against Streptomyces griseus MTCC 1540 at 100 ug/ml after 24 hrs by cup-plate method relative to ciprofloxacin. The format is functional, organism-based.
The test system of test [8] is Streptomyces griseus. Put plainly: Antibacterial activity against Streptomyces griseus MTCC 1540 after 24 hrs. Type of test: functional. To be noted: MTCC 1540, 24 h. In short, it runs like this:
as §2

Test [9] concerns Bacillus subtilis. Put plainly: Antibacterial activity against Bacillus subtilis MTCC 441 at 200 ug/ml after 24 hrs by cup-plate method. The format is functional, organism-based. In short, it runs like this: as §1
Test [10] concerns Escherichia coli. Kind of test: Antibacterial activity against Escherichia coli MTCC 443 at 500 ug/ml after 24 hrs by cup-plate method. Type of test: functional, organism-based. In short, it runs like this:
as §1

Test [11] concerns Bacillus subtilis. Put plainly: Antibacterial activity against Bacillus subtilis MTCC 441 at 100 ug/ml after 24 hrs by cup-plate method relative to ciprofloxacin. The format is functional, organism-based.
For another test, the system named is Aspergillus niger. Put plainly: Antifungal activity against Aspergillus niger MTCC 282 at 30 ug/ml after 48 hrs by cup-plate method. To be noted: MTCC 282, 48 h, read-out: DIZ. Type of test: functional. In short, it runs like this: (§3)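 Cup-plate diffusion on Sabouraud's dextrose agar, incubated 48 h at 28 °C. Compounds in DMF, which also served as the control, with fluconazole as the reference standard.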

Test [12] concerns Escherichia coli. Put plainly: Antibacterial activity against Escherichia coli MTCC 443 at 1 ug/ml after 24 hrs by cup-plate method. Type of test: functional, organism-based. In short, it runs like this:
as §1

For test [13], the system named is Bacillus subtilis. Put plainly: Antibacterial activity against Bacillus subtilis MTCC 441 at 10 ug/ml after 24 hrs by cup-plate method. Type of test: functional, organism-based. In short, it runs like this:
as §1

In test [14] the test system is Escherichia coli. Kind of test: Antibacterial activity against Escherichia coli MTCC 443 at 100 ug/ml after 24 hrs by cup-plate method relative to ciprofloxacin. Type of test: functional, organism-based.
Test [15] deals with Escherichia coli. Kind of test: Antibacterial activity against Escherichia coli MTCC 443 at 200 ug/ml after 24 hrs by cup-plate method. The format is functional, organism-based. In short, it runs like this: as §1
In test [16] the test system is Escherichia coli. Kind of test: Antibacterial activity against Escherichia coli MTCC 443 after 24 hrs. The format is functional. The conditions noted are these: MTCC 443, 24 h. In short, it runs like this: as §2
The next test deals with Candida albicans. Put plainly: Antifungal activity against Candida albicans MTCC 227 at 30 ug/ml after 48 hrs by cup-plate method. Type of test: functional. The conditions noted are these: MTCC 227, 48 h, read-out: DIZ. In short, it runs like this:
as §3

The test system of test [17] is Streptomyces griseus. Put plainly: Antibacterial activity against Streptomyces griseus MTCC 1540 at 1 ug/ml after 24 hrs by cup-plate method. Type of test: functional, organism-based. In short, it runs like this: as §1
For test [18], the system named is Bacillus subtilis. Kind of test: Antibacterial activity against Bacillus subtilis MTCC 441 at 1 ug/ml after 24 hrs by cup-plate method. The format is functional, organism-based. In short, it runs like this:
as §1

The subject of test [19] is Streptomyces griseus. Kind of test: Antibacterial activity against Streptomyces griseus MTCC 1540 at 100 ug/ml after 24 hrs by cup-plate method. Type of test: functional, organism-based. In short, it runs like this:
as §1

In test [20] the test system is Bacillus subtilis. Kind of test: Antibacterial activity against Bacillus subtilis MTCC 441 at 200 ug/ml after 24 hrs by cup-plate method relative to ciprofloxacin. The format is functional, organism-based.
Test [21] deals with Escherichia coli. Put plainly: Antibacterial activity against Escherichia coli MTCC 443 at 10 ug/ml after 24 hrs by cup-plate method. Type of test: functional, organism-based. In short, it runs like this: as §1
In test [22] the test system is Escherichia coli. Kind of test: Antibacterial activity against Escherichia coli MTCC 443 at 100 ug/ml after 24 hrs by cup-plate method. Type of test: functional, organism-based. In short, it runs like this:
as §1

The subject of test [23] is Bacillus subtilis. Kind of test: Antibacterial activity against Bacillus subtilis MTCC 441 at 10 ug/ml after 24 hrs by cup-plate method relative to ciprofloxacin. Type of test: functional, organism-based.
In test [24] the test system is Bacillus subtilis. Put plainly: Antibacterial activity against Bacillus subtilis MTCC 441 at 100 ug/ml after 24 hrs by cup-plate method. The format is functional, organism-based. In short, it runs like this: as §1
The subject of test [25] is Streptomyces griseus. Kind of test: Antibacterial activity against Streptomyces griseus MTCC 1540 at 10 ug/ml after 24 hrs by cup-plate method relative to ciprofloxacin. The format is functional, organism-based.

Usually MIC stands for the lowest concentration that inhibits growth of the organism. Read a high MIC as weaker potency. For the compound `O=[N+]([O-])c1cccc(/C=N/n2c(S)nnc2CCNc2nc3ccccc3s2)c1`, the result in the test with Streptomyces griseus [1], in the test on Bacillus subtilis [5], with Streptomyces griseus [6], in the test on Streptomyces griseus [7], in the test on Bacillus subtilis [9] and with Escherichia coli [10] was Active. Further, the outcome in the test on Bacillus subtilis [11] and with Escherichia coli [15] was Active. The outcome in the test on Streptomyces griseus [2], in the test with Escherichia coli [4], in the test with Escherichia coli [12], in the test on Bacillus subtilis [13], in the test on Escherichia coli [14] and in the test on Streptomyces griseus [17] was inactive. The result in the test with Bacillus subtilis [18] was inactive. In addition, the MIC against Bacillus subtilis [3], in the test on Streptomyces griseus [8] and with Escherichia coli [16] was 200 µg/mL (≈ 470 µM) in each case. Besides, the zone of inhibition at 30 µg/mL is under 10 mm with Aspergillus niger and 10 mm in the test on Candida albicans.
As to `COc1ccc(/C=N/n2c(S)nnc2CCNc2nc3ccccc3s2)cc1OC`, the result in the test on Streptomyces griseus [1], in the test with Streptomyces griseus [19], in the test on Bacillus subtilis [5], with Streptomyces griseus [6], with Escherichia coli [10] and in the test with Escherichia coli [22] was Active. Moreover, the outcome in the test with Escherichia coli [15] was Active. In addition, the result with Streptomyces griseus [2], in the test on Bacillus subtilis [11], in the test with Escherichia coli [12], with Escherichia coli [21], in the test with Bacillus subtilis [13] and in the test with Streptomyces griseus [17] was inactive. The outcome in the test with Bacillus subtilis [18] was inactive. For the same compound, the MIC stood at 500 µg/mL (≈ 1130 µM) in the test with Bacillus subtilis [3], 100 µg/mL (≈ 227 µM) in the test on Streptomyces griseus [8] and 100 µg/mL (≈ 227 µM) against Escherichia coli [16]. The outcome with Bacillus subtilis [20] was Active. Also, the zone of inhibition at 30 µg/mL in the test with Aspergillus niger and with Candida albicans was 22 mm each time.
For `CN(C)c1ccc(/C=N/n2c(S)nnc2CCNc2nc3ccccc3s2)cc1`, the result in the test with Streptomyces griseus [1], in the test with Escherichia coli [4], with Streptomyces griseus [19], in the test with Bacillus subtilis [5], in the test on Streptomyces griseus [6] and with Bacillus subtilis [9] was Active. For the same compound, the result in the test with Escherichia coli [10], in the test on Escherichia coli [22], in the test with Escherichia coli [15] and with Bacillus subtilis [24] was Active. Besides, the result in the test on Streptomyces griseus [2], with Escherichia coli [12], in the test on Bacillus subtilis [23], in the test on Streptomyces griseus [17] and with Bacillus subtilis [18] was inactive. In addition, the MIC with Bacillus subtilis [3], in the test with Streptomyces griseus [8] and against Escherichia coli [16] was 100 µg/mL (≈ 236 µM) each time. Moreover, the zone of inhibition at 30 µg/mL amounted to 10 mm in the test on Aspergillus niger and 16 mm in the test with Candida albicans.
Take `OC(Cn1cncn1)(Cn1cncn1)c1ccc(F)cc1F` [FLUCONAZOLE]: the zone of inhibition at 30 µg/mL with Aspergillus niger and in the test with Candida albicans was 22 mm throughout.
As to `O=[N+]([O-])c1ccccc1/C=N/n1c(S)nnc1CCNc1nc2ccccc2s1`, the outcome in the test with Streptomyces griseus [1], in the test on Bacillus subtilis [5], with Streptomyces griseus [6], in the test on Streptomyces griseus [7], in the test with Bacillus subtilis [9] and with Escherichia coli [10] was Active. The outcome with Bacillus subtilis [11], in the test on Escherichia coli [14] and in the test on Escherichia coli [15] was Active. Further, the outcome in the test on Streptomyces griseus [25], with Escherichia coli [12], with Escherichia coli [21], in the test on Bacillus subtilis [23], with Streptomyces griseus [17] and in the test on Bacillus subtilis [18] was inactive. For the same compound, the MIC in the test on Bacillus subtilis [3], against Streptomyces griseus [8] and in the test on Escherichia coli [16] was 200 µg/mL (≈ 470 µM) throughout. The zone of inhibition at 30 µg/mL in the test on Aspergillus niger was 10 mm; in the test with Candida albicans it was under 10 mm.
Turning to `Sc1nnc(CCNc2nc3ccccc3s2)n1/N=C/c1ccccc1Cl`, the result in the test on Streptomyces griseus [1], in the test with Streptomyces griseus [25], in the test on Escherichia coli [4], in the test on Bacillus subtilis [5], in the test on Streptomyces griseus [6] and in the test on Bacillus subtilis [9] was Active. Besides, the result with Escherichia coli [10], with Bacillus subtilis [23], in the test with Escherichia coli [14] and with Escherichia coli [15] was Active. Also, the minimum inhibitory concentration (MIC) in the test with Bacillus subtilis [3], against Streptomyces griseus [8] and in the test with Escherichia coli [16] was 200 µg/mL (≈ 482 µM) in each case. Also, the result in the test with Streptomyces griseus [19], with Bacillus subtilis [11], in the test with Escherichia coli [12], in the test with Streptomyces griseus [17] and in the test with Bacillus subtilis [18] was inactive. For the same compound, the figures for the zone of inhibition at 30 µg/mL with Aspergillus niger and with Candida albicans were 16 mm and 22 mm, respectively.
On to `O=C(O)c1cn(C2CC2)c2cc(N3CCNCC3)c(F)cc2c1=O` [CIPROFLOXACIN], for which the result in the test on Streptomyces griseus [1], with Streptomyces griseus [2], in the test on Streptomyces griseus [19], in the test with Bacillus subtilis [5], with Streptomyces griseus [6] and with Bacillus subtilis [9] was Active. Further, the outcome in the test with Escherichia coli [10], in the test on Escherichia coli [21], with Bacillus subtilis [13], with Escherichia coli [22], with Escherichia coli [15] and in the test on Bacillus subtilis [24] was Active. Also, the minimal inhibitory concentration (MIC) in the test on Bacillus subtilis [3] and in the test on Streptomyces griseus [8] was 10 µg/mL (≈ 30.2 µM) each time. In addition, the result in the test on Escherichia coli [12], in the test with Streptomyces griseus [17] and with Bacillus subtilis [18] was inactive.
With `Oc1ccc(/C=N/n2c(S)nnc2CCNc2nc3ccccc3s2)cc1`, the result in the test on Streptomyces griseus [1], with Streptomyces griseus [19], in the test with Bacillus subtilis [5], in the test on Streptomyces griseus [6], in the test with Bacillus subtilis [9] and in the test on Escherichia coli [10] was Active. The result in the test with Escherichia coli [14], in the test with Escherichia coli [15] and with Bacillus subtilis [24] was Active. Moreover, the outcome with Streptomyces griseus [25], in the test on Escherichia coli [4], with Escherichia coli [12], in the test on Bacillus subtilis [23], in the test on Streptomyces griseus [17] and in the test with Bacillus subtilis [18] was inactive. In addition, the results for the MIC in the test on Bacillus subtilis [3], with Streptomyces griseus [8] and in the test with Escherichia coli [16] were 100 µg/mL (≈ 252 µM), 100 µg/mL (≈ 252 µM) and 200 µg/mL (≈ 504 µM), respectively. Further, the results for the zone of inhibition at 30 µg/mL in the test on Aspergillus niger and in the test with Candida albicans were 10 mm and 22 mm, respectively.
